What was measured:
Type in all cases: functional
Malme-3M [1] = assay: Cytotoxicity against human MALME-3M cells after 48 hrs by SRB assay
Procedure, shortened: (§1)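 NCI 60-cell-line panel of human tumour lines from nine cancer types. Continuous 48 h exposure at five 10-fold dilutions from 10^-4 to 10^-8 M, with 5-FU as positive control. SRB protein stain read spectrophotometrically at time zero, untreated control and each concentration. GI50, TGI and LC50 were derived from the [(Ti−Tz)/(C−Tz)]×100 growth relations, and out-of-range values are given as > or < the tested limits.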

[2] = Growth inhibition of human LOXIMVI cells assessed as cell growth at 10^-5 M after 48 hrs by SRB assay; conditions: LOX IMVI, read-out: Activity
SF-268 [3] = assay: Growth inhibition of human SF268 cells assessed as cell growth at 10^-6 M after 48 hrs by SRB assay; conditions: SF-268, 48 h, read-out: Activity
PC-3 = assay: Growth inhibition of human PC3 cells assessed as cell growth at 10^-8 M after 48 hrs by SRB assay; conditions: PC-3, 48 h, read-out: Activity
COLO 205 [4] = assay: Growth inhibition of human COLO205 cells assessed as cell growth at 10^-5 M after 48 hrs by SRB assay; conditions: COLO 205, 48 h, read-out: Activity
Procedure, shortened: (§2)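 Five-dose NCI panel protocol. Each dose (10^-4 to 10^-8 M, 10-fold steps) was given as 48 h continuous exposure, and protein was measured by SRB staining. Percentage growth at each level is [(Ti−Tz)/(C−Tz)]×100, where Tz is time-zero absorbance and C is untreated control.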

[5] = Growth inhibition of human UACC257 cells assessed as cell growth at 10^-7 M after 48 hrs by SRB assay; conditions: UACC-257, 48 h, read-out: Activity
NCI-H322M = assay: Growth inhibition of human NCI-H322M cells assessed as cell growth at 10^-5 M after 48 hrs by SRB assay; conditions: read-out: Activity
[6] = Growth inhibition of human Hs578T cells assessed as cell growth at 10^-6 M after 48 hrs by SRB assay; conditions: Hs-578T, read-out: Activity
SNB-75 = assay: Growth inhibition of human SNB75 cells assessed as cell growth at 10^-5 M after 48 hrs by SRB assay; conditions: SNB-75, 48 h, read-out: Activity
[7] = Growth inhibition of human OVCAR4 cells assessed as cell growth at 10^-6 M after 48 hrs by SRB assay; conditions: OVCAR-4, 48 h, read-out: Activity
NCI-H460 = assay: Cytotoxicity against human NCI-H460 cells after 48 hrs by SRB assay; conditions: NCI-H460, 48 h; procedure, shortened: as §1
T47D = assay: Growth inhibition of human T47D cells assessed as cell growth at 10^-7 M after 48 hrs by SRB assay; conditions: read-out: Activity
[8] = Growth inhibition of human SF295 cells assessed as cell growth at 10^-5 M after 48 hrs by SRB assay; conditions: SF-295, 48 h, read-out: Activity
[9] = Growth inhibition of human RXF393 cells assessed as cell growth at 10^-5 M after 48 hrs by SRB assay; conditions: RXF 393, 48 h, read-out: Activity
U-251 = assay: Growth inhibition of human U251 cells assessed as cell growth at 10^-4 M after 48 hrs by SRB assay; conditions: U-251, 48 h, read-out: Activity
[10] = Growth inhibition of human UACC257 cells assessed as cell growth at 10^-6 M after 48 hrs by SRB assay; conditions: UACC-257, 48 h, read-out: Activity
[11] = Growth inhibition of human OVCAR5 cells assessed as cell growth at 10^-7 M after 48 hrs by SRB assay; conditions: OVCAR-5, 48 h, read-out: Activity
[12] = Growth inhibition of human OVCAR5 cells assessed as cell growth at 10^-6 M after 48 hrs by SRB assay; conditions: OVCAR-5, 48 h, read-out: Activity
HCT-116 = assay: Growth inhibition of human HCT116 cells assessed as cell growth at 10^-4 M after 48 hrs by SRB assay; conditions: HCT-116, 48 h, read-out: Activity
A498 = assay: Growth inhibition of human A498 cells assessed as cell growth at 10^-5 M after 48 hrs by SRB assay; conditions: A498, 48 h, read-out: Activity; procedure, shortened: as §2
[13] = Growth inhibition of human OVCAR8 cells assessed as cell growth at 10^-5 M after 48 hrs by SRB assay; conditions: OVCAR-8, 48 h, read-out: Activity
CCRF-CEM = assay: Growth inhibition of human CCRF-CEM cells assessed as cell growth at 10^-5 M after 48 hrs by SRB assay; conditions: read-out: Activity; procedure, shortened: as §2
IGROV-1 = assay: Growth inhibition of human IGROV1 cells assessed as cell growth at 10^-4 M after 48 hrs by SRB assay; conditions: IGROV-1, 48 h, read-out: Activity
SN12C = assay: Growth inhibition of human SN12C cells assessed as cell growth at 10^-8 M after 48 hrs by SRB assay; conditions: read-out: Activity
NCI-H23 = assay: Growth inhibition of human NCI-H23 cells assessed as cell growth at 10^-8 M after 48 hrs by SRB assay; conditions: NCI-H23, 48 h, read-out: Activity
[14] = Growth inhibition of human EKVX cells assessed as cell growth at 10^-5 M after 48 hrs by SRB assay; conditions: read-out: Activity
Malme-3M [15] = assay: Growth inhibition of human MALME-3M cells assessed as cell growth at 10^-5 M after 48 hrs by SRB assay; conditions: read-out: Activity
ACHN = assay: Growth inhibition of human ACHN cells assessed as cell growth at 10^-8 M after 48 hrs by SRB assay; conditions: read-out: Activity; procedure, shortened: as §2
HOP-62 = assay: Growth inhibition of human HOP62 cells assessed as cell growth at 10^-8 M after 48 hrs by SRB assay; conditions: HOP-62, 48 h, read-out: Activity
[16] = Growth inhibition of human HCC2998 cells assessed as cell growth at 10^-4 M after 48 hrs by SRB assay; conditions: HCC 2998, 48 h, read-out: Activity
SF-268 [17] = assay: Cytotoxicity against human SF268 cells after 48 hrs by SRB assay; conditions: SF-268, 48 h; procedure, shortened: as §1
COLO 205 [18] = assay: Cytotoxicity against human COLO205 cells after 48 hrs by SRB assay; conditions: COLO 205, 48 h; procedure, shortened: as §1
[19] = read-out: LC50 (the source's name)
[20] = read-out: pLC50 (the source's name) (converted)

Cc1ccc(-c2nc3ccc(Cl)cc3c(=O)n2/N=C/c2ccccc2)cc1
GI50 (Malme-3M [1]; read-out: GI50): 5.97 µM | CC50 (Malme-3M [1]; [19]): > 100 µM | TGI (Malme-3M [1]; read-out: TGI): > 100 µM | GI50 (Malme-3M [1]; read-out: pGI50 (converted)): 6.03 µM | CC50 (Malme-3M [1]; [20]): > 100 µM | TGI (Malme-3M [1]; read-out: pTGI): > 100 µM | growth at 10 µM [2]: 63% | growth at 1 µM (SF-268 [3]): 90% | growth at 0.01 µM (PC-3): 92% | growth at 10 µM (COLO 205 [4]): 47% | growth at 0.1 µM [5]: 99% | growth at 10 µM (NCI-H322M): 52% | growth at 1 µM [6]: 84% | growth at 10 µM (SNB-75): 31% | growth at 1 µM [7]: 101% | GI50 (NCI-H460; read-out: GI50): 3.68 µM | CC50 (NCI-H460; [19]): > 100 µM | TGI (NCI-H460; read-out: TGI): > 100 µM | GI50 (NCI-H460; read-out: pGI50 (converted)): 3.72 µM | CC50 (NCI-H460; [20]): > 100 µM | TGI (NCI-H460; read-out: pTGI): > 100 µM | growth at 0.1 µM (T47D): 88% | growth at 10 µM [8]: 36% | growth at 10 µM [9]: 41% | growth at 100 µM (U-251): 7% | growth at 1 µM [10]: 97% | growth at 0.1 µM [11]: 88% | growth at 1 µM [12]: 90% | growth at 100 µM (HCT-116): 21% | growth at 10 µM (A498): 40% | growth at 10 µM [13]: 30% | growth at 10 µM (CCRF-CEM): 86% | growth at 100 µM (IGROV-1): 25% | growth at 0.01 µM (SN12C): 104% | growth at 0.01 µM (NCI-H23): 98% | growth at 10 µM [14]: 34% | growth at 10 µM (Malme-3M [15]): 43% | growth at 0.01 µM (ACHN): 93% | growth at 0.01 µM (HOP-62): 97% | growth at 100 µM [16]: 88% | GI50 (SF-268 [17]; read-out: GI50): 9.98 µM | CC50 (SF-268 [17]; [19]): > 100 µM | TGI (SF-268 [17]; read-out: TGI): > 100 µM | GI50 (SF-268 [17]; read-out: pGI50 (converted)): 10 µM | CC50 (SF-268 [17]; [20]): > 100 µM | TGI (SF-268 [17]; read-out: pTGI): > 100 µM | GI50 (COLO 205 [18]; read-out: GI50): 9 µM | LC50 (concentration killing 50% of cells) (COLO 205 [18]; read-out: LC50): > 100 µM | TGI (COLO 205 [18]; read-out: TGI): > 100 µM | GI50 (COLO 205 [18]; read-out: pGI50 (converted)): 8.91 µM | LC50 (concentration killing 50% of cells) (COLO 205 [18]; read-out: pLC50 (converted)): > 100 µM | TGI (COLO 205 [18]; read-out: pTGI): > 100 µM
